Only some compounds are listed: those with a hit (about 3.9% of all), similar ones and a draw of the others.
APP 5'UTR act: activators of APP 5'UTR luciferase reporter, primary screen, SH-SY5Y cells; hit rate 1% among 190,000; SH-SY5Y APP 5'UTR luciferase reporter, luminescence; zero percent = DMSO vehicle wells; activation, % at 2 µM; AID 1276, 2008;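 active = activation above a set limit, based on mean plus 3 SD of controls, cut at about 140% in these data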
STAT3 activator: IL-6 driven STAT3 reporter potentiators, primary screen, U3A cells, luciferase, luminescence, MLSCN library; activation (% of control), % at 5.6 µM; IL-6 STAT3-luciferase reporter; 100% = signal with IL-6 EC80 alone; AID 871, 2007; hit rate 0.91% among 190,000;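 active = activation above the screen-wide mean of compound activation plus 3 SD, cut at about 130% in these data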;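 note: 0% = background luminescence of wells with medium and substrate only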
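Material: human U3A cells carrying STAT3-luciferase construct. Measured by: reporter luminescence signal. Timing: compound 1 h, then IL-6 6 h at 37 °C.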
Pf gametocyte: late stage P. falciparum gametocyte viability inhibitors, primary screen, ATP luminescence, HTS; hit rate 0.065% among 150,000; inhibition, % at 10.9 µM; P. falciparum stage V gametocytes, 24 h;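 active = inhibition above the mean plus 3 SD of compounds within the control limits, set per campaign, cut at about 38% in these data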;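 note: 0% = DMSO wells and 100% = medium only without gametocytes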
STAT1 inh: STAT1 signaling inhibitors, primary screen, cell-based, HTS, luciferase reporter | NIH 3T3 STAT1-luciferase reporter, IFN-gamma, luminescence | AID 920, 2007 | hit rate 0.35% among 200,000 | inhibition, % at 5.5 µM;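 active = inhibition above a set limit, the mean inhibition across all tested compounds plus 3 SD, cut at about 34% in these data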;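 note: 0% = IFN-gamma with DMSO and 100% = IFN-gamma with 300 µM nifuroxazide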
NF-kB neuron act: activators of NF-kB expression in neurons, primary screen, cell-based, HTS. AID 1239, 2008. human neuronal cells, NF-kB reporter expression; hits give high values. hit rate 1.6% among 190,000. fold change at 12.5 µM; in the data active = fold change above about 3.3
STAT1 activator: STAT1 signaling activators, primary screen, cell-based, HTS, luciferase reporter. NIH 3T3 STAT1-luciferase reporter, IFN-gamma, luminescence; 100% = IFN-gamma alone, no compound. activation (% of control), % at 5.5 µM. hit rate 2.6% among 200,000;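 active = activation above the screen-wide mean activation plus 3 SD, cut at about 130% in these data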;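 note: raw ratio to IFN-gamma control signal so 100% means no change and 0% no light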
An asterisk follows results filed as active; . = no result given.

SMILES	APP 5'UTR act	STAT3 activator	Pf gametocyte	STAT1 inh	NF-kB neuron act	STAT1 activator
Cc1ccc(-n2c(C)nn(CCOc3ccccc3)c2=O)cc1	58.0	110.4	21.1	-40.1	2.23	133.5*
CCC(=O)Nc1nnc(-c2cccs2)s1	10.3	92.2	-11.8	-19.4	0.95	116.4
Cc1cccc(C)c1NC(=O)CN(C1CCCCC1)S(C)(=O)=O	.	.	5.9	.	.	.
NNC(=O)c1nc[nH]c1C(=O)Nc1ccccc1	.	.	-3.6	.	.	.
Cc1ccc(/C(N)=N/OC(=O)CSc2ccccc2)cc1	180.3*	99.8	.	-33.7	3.12	129.6*
CCCc1cnc(N2CCN(C(=O)c3c(-c4ccccc4)noc3C)CC2)nc1	.	.	-23.2	.	.	.
CCN(CC)c1ccc(C=C2C(=O)OC3(CCCCC3)OC2=O)cc1	-19.0	102.3	-27.9	-2.1	1.2	101.2
NC(=O)c1sc2nc(-c3ccco3)ccc2c1N	44.6	80.5	-28.0	-33.3	1.56	130.7*
COC(=O)c1ccc2nc(Nc3nc4ccc(F)cc4s3)sc2c1	-42.5	24.1	.	63.8*	2.02	42.9
O=C(NC(=S)NCC1CCCO1)c1ccc(Br)o1 (stereo not given)	32.6	102.0	12.1	-23.9	1.78	119.8
Cc1ccc(NC(=S)c2nc3ccccc3[nH]2)cc1	193.0*	77.6	13.8	-21.4	4.47*	119.3
COc1ccc(/C(N)=N/OC(=O)CSc2ccc(C)cc2)cc1	8.6	97.8	-27.1	-2.4	1.27	102.2
COC(=O)Cc1c(OC)ccn(CCc2c[nH]c3ccccc23)c1=O	89.6	106.8	2.5	-38.5	2.66	136.1*
O=C(COC(=O)c1n[nH]c2ccccc12)Nc1ccccc1	42.7	97.0	-21.5	-36.1	1.09	132.9*
c1ccc(C2c3[nH]c4ccccc4c3CCN2Cc2cccn2-c2ccccn2)nc1 (stereo not given)	.	.	-1.5	.	.	.
CCC(=O)N1CCN(c2ccc(NC(=O)c3ccc([N+](=O)[O-])o3)cc2Cl)CC1	-92.5	112.8	0.9	-35.5	0.24	129.6*
O=c1c2c3c(sc2n(CCN2CCOCC2)c(=O)n1C1CCCCC1)CCCCC3	.	.	-10.2	.	.	.
O=C(CNS(=O)(=O)c1ccccc1)N1CCc2ccccc2C1	.	.	2.0	.	.	.
O=C(/C=C/Nc1ccc(Br)cc1F)c1ccccc1	139.6*	23.4	-0.7	47.3*	1.26	57.9
COc1ccc(-c2cc(C(F)(F)F)c(C#N)c(SCC(=O)Nc3nc(C)co3)n2)cc1	5.6	106.4	.	-3.2	1.65	102.9
Cc1ccc2nc(SCC(=O)c3cc(C)n(C)c3C)[nH]c2c1	5.0	84.3	.	-1.4	3.42*	101.3
CC(/C=C/C=C/c1ccccc1)=N/NC(=O)c1ccc2c(c1)OCCO2	.	.	-4.5	.	.	.
COc1ccccc1-c1nc(-c2ccc(Br)o2)no1	218.1*	159.0*	.	-63.1	6.73*	157.0*
Cc1ccc(-c2nc(N/N=C/c3ccncc3)c3ccccc3n2)cc1	31.4	24.9	.	78.1*	2.44	28.7
Cc1cccc(-n2ncc3c(N4CCC(C)CC4)ncnc32)c1	58.0	77.8	.	-47.2	4.28*	142.6*
SMILES	APP 5'UTR act	STAT3 activator	Pf gametocyte	STAT1 inh	NF-kB neuron act	STAT1 activator
COC(c1ccccc1)c1nnc(CCC(=O)N(C)CCCC2CCCC2)o1 (stereo not given)	9.1	106.0	23.1	-19.6	1.82	116.8
CSc1nc(N(C)C)nc(N2CC(=O)N(CCNS(=O)(=O)c3ccc(C)cc3)C2=N)n1	.	102.4	9.8	-4.8	0.86	104.3
Cc1ccc(C(=O)OCC(=O)c2c[nH]c3ccccc23)cc1	44.2	133.0*	1.6	-28.9	1.77	125.5
CCn1cnc2cc(NCc3nc4ccccc4n3C)ccc21	146.0*	86.4	.	-26.1	5.49*	123.8
Cc1ccc(Nc2ncnc(N)n2)cc1C	5.9	96.9	12.3	-9.3	1.46	106.8
CCN(CC)CCSc1nnc2c3cc(C)ccc3n(Cc3ccccc3)c2n1	.	.	-1.4	.	.	.
O=C1c2ccccc2NC(c2ccccc2)N1/N=C/c1ccccc1 (stereo not given)	127.8	89.2	-8.2	-13.9	3.8*	112.4
CCOC(=O)c1ccc(NC(=O)N2CCc3ccccc32)cc1	205.3*	93.7	.	-26.6	7.88*	124.7
c1ccc(-c2noc(-c3ccccc3-c3ccccc3)n2)cc1	-13.9	89.1	.	4.7	1.41	95.7
COCCn1c(C)cc(C(=O)COC(=O)c2cncc(Br)c2)c1C	46.8	102.7	.	-39.9	1.87	136.1*
COc1ccc(OCc2nc3ccccc3[nH]2)cc1	.	104.3	.	-18.3	3.95*	116.9
CC(=O)NC1CC2CCCC(C1)N2C(=O)Nc1cccc(C(C)=O)c1 (stereo not given)	.	.	-1.9	.	.	.
COc1ccc(-c2cc(C(=O)NCC3CCCO3)c3cc(C)ccc3n2)cc1 (stereo not given)	12.3	103.0	-14.5	-38.5	1.4	133.3*
O=C1CCC(C(=O)OCC(=O)c2c[nH]c3ccccc23)=NN1	-10.2	113.1	.	8.0	0.94	92.6
Clc1ccsc1-c1ccc2ccccc2n1	48.3	108.5	.	-27.2	2.04	125.2
COCC(=O)n1nc(-c2ccccc2)nc1NCc1ccc(N(C)C)cc1	51.9	111.9	17.2	-49.9	2.15	142.3*
COc1cccc(/C=N/Nc2ccc(C(=O)O)cc2)c1O	-80.1	15.0	-38.9	90.8*	0.62	16.7
CC(C)C(=O)Nc1cccc(C(=O)Nc2nnc(C(C)C)s2)c1	25.1	106.0	.	-53.8	2.21	146.3*
CCOc1ccc(/C=C/C(=O)Nc2ccc(OC)cc2[N+](=O)[O-])cc1	7.8	82.8	14.9	1.7	0.88	98.5
COc1ccc(-n2ncc3c(NCCN4CCOCC4)ncnc32)cc1	58.8	105.8	.	-26.8	0.64	124.6
Cc1cccn2c(N)c(-c3ccccc3)nc12	17.8	133.8*	-10.3	-1.8	1.28	101.6
CCOC(=O)c1ccc(NC(=O)N2CCN(Cc3ccccc3)CC2)cc1	14.9	133.1*	-7.5	-9.8	0.83	108.0
COc1cccc(NC(=O)Cn2c(=O)n(CCC(=O)NC3CCN(Cc4ccccc4)CC3)c(=O)c3ccccc32)c1	.	.	13.6	.	.	.
Cc1ccc(C(=O)COC(=O)CNC(=O)c2cccs2)cc1	-2.3	104.5	-17.0	-4.7	1.11	102.3
CC1=C/C(=N\OS(=O)(=O)c2ccccc2)C(C)=CC1=O	-94.8	91.3	.	-0.5	9.78*	100.5
CCOC(=O)c1c(C)[nH]c(C(=O)Nc2ccc(C)c(Cl)c2)c1C	162.6*	101.2	.	-27.2	3.82*	128.3
CC(=O)c1c(C)[nH]c(C(=O)NC(C)c2ccccc2)c1C (stereo not given)	-11.2	86.3	10.3	5.4	1.28	94.4
Oc1ccccc1-n1nc2ccc3nonc3c2n1	.	.	-10.3	.	.	.
CC(C)(C)c1ccc(/C=N/Nc2cccc(C(=O)O)c2)cc1	84.8	64.0	5.8	37.8*	6.89*	65.5
